The test system of test [1] is Rattus norvegicus. Description: In vivo dopaminergic activity was assessed by measuring the decrease of DA […] levels in rat brain at dose 0.5 umol/kg. Type of test: functional. On the set-up: scale not given: the % may be the effect or the level left. The method, boiled down: (§1)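 Female Wistar-derived rats (160–220 g) given drug ip in saline with 0.1% sodium bisulfite. Killed by decapitation 40 min later. Striata dissected, frozen on dry ice, stored at -80 °C, then homogenized in 0.1 M perchloric acid and centrifuged. DA, HVA and DOPAC in the supernatant measured by Sephadex G10 cleanup and reverse-phase HPLC with amperometric detection, compared against controls.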

Test [2] relates to Rattus norvegicus. Description: In vivo dopaminergic activity was assessed by measuring the decrease of DA metabolite (HVA) levels in rat brain at dose 0.5 umol/kg. Type of test: functional. Set-up: scale not given: the % may be the effect or the level left. The method, boiled down: as §1
The test system of test [3] is Rattus norvegicus. As to the kind of experiment: In vivo dopaminergic activity was assessed by measuring the decrease of DA metabolite (DOPAC) levels in rat brain at dose 0.25 umol/kg. It is filed as functional. On the set-up: scale not given: the % may be the effect or the level left. The method, boiled down:
as §1

In test [4] the test system is Rattus norvegicus. As to the kind of experiment: In vivo dopaminergic activity was assessed by scoring stereotyped behavior in rats at dose 0.25 umol/kg. Type of test: functional. An outline of the steps: (§2)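 Rats dosed ip with drug in saline containing 0.1% sodium bisulfite. Stereotyped behaviour scored over 30 min after injection by a published rating method.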
Test [5] deals with Rattus norvegicus. As to the kind of experiment: In vivo dopaminergic activity was assessed by measuring the decrease of DA metabolite (HVA) levels in rat brain at dose 0.25 umol/kg. It is filed as functional. On the set-up: scale not given: the % may be the effect or the level left. An outline of the steps: as §1
In test [6] the test system is Rattus norvegicus. Description: In vivo dopaminergic activity was assessed by measuring the decrease of DA metabolite (DOPAC) levels in rat brain at dose 0.5 umol/kg. Type of test: functional. Set-up: scale not given: the % may be the effect or the level left. The method, boiled down:
as §1

Test [7] has as its system Rattus norvegicus. Description: In vivo dopaminergic activity was assessed by scoring stereotyped behavior in rats at dose 0.5 umol/kg. Type of test: functional. An outline of the steps:
as §2

Test [8] concerns the target Dopamine receptor. Description: Inhibitory activity against [3H]NPA binding (0.45) to dopamine receptor in striata of female wistar rats. Type of test: protein assay. An outline of the steps:
(§3)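 Rat striatal membranes prepared in 15 mM Tris-HCl with 1 mM EDTA and 0.01% ascorbate, pH 7.5, washed by repeated 35000g spins. Incubated in triplicate for 30 min at 25 °C with 0.46 nM [³H]NPA and competitor over 10⁻¹¹–10⁻⁵ M. Nonspecific binding defined with 10⁻⁶ M (+)-butaclamol. Bound label collected on GF/B filters and counted by scintillation. IC50 from log-probit analysis of at least three determinations.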

In test [9] the test system is Rattus norvegicus. As to the kind of experiment: In vivo dopaminergic activity was assessed by measuring the decrease of DA […] levels in rat brain at dose 0.25 umol/kg. It is filed as functional. On the set-up: scale not given: the % may be the effect or the level left. An outline of the steps: as §1
Test [10] deals with Rattus norvegicus. Description: In vivo dopaminergic activity was assessed by measuring the decrease of DA metabolite (HVA) levels in rat brain at dose 10 umol/kg. Type of test: functional. On the set-up: scale not given: the % may be the effect or the level left. An outline of the steps: as §1
The subject of test [11] is Rattus norvegicus. As to the kind of experiment: In vivo dopaminergic activity was assessed by measuring the decrease of DA […] levels in rat brain at dose 5 umol/kg. Type of test: functional. Set-up: scale not given: the % may be the effect or the level left. An outline of the steps:
as §1

The test system of test [12] is Rattus norvegicus. Description: In vivo dopaminergic activity was assessed by measuring the decrease of DA metabolite (HVA) levels in rat brain at dose 5 umol/kg. It is filed as functional. Set-up: scale not given: the % may be the effect or the level left. The method, boiled down:
as §1

For test [13], the system named is Rattus norvegicus. As to the kind of experiment: In vivo dopaminergic activity was assessed by measuring the decrease of DA […] levels in rat brain at dose 10 umol/kg. Type of test: functional. Set-up: scale not given: the % may be the effect or the level left. An outline of the steps: as §1
Test [14] has as its system Rattus norvegicus. As to the kind of experiment: In vivo dopaminergic activity was assessed by scoring stereotyped behavior in rats at dose 5 umol/kg. Type of test: functional. An outline of the steps:
as §2

The test system of test [15] is Rattus norvegicus. Description: In vivo dopaminergic activity was assessed by measuring the decrease of DA metabolite (DOPAC) levels in rat brain at dose 10 umol/kg. It is filed as functional. Set-up: scale not given: the % may be the effect or the level left. The method, boiled down:
as §1

For test [16], the system named is Rattus norvegicus. Description: In vivo dopaminergic activity was assessed by scoring stereotyped behavior in rats at dose 10 umol/kg. It is filed as functional. The method, boiled down: as §2
Test [17] relates to Rattus norvegicus. Description: In vivo dopaminergic activity was assessed by measuring the decrease of DA metabolite (DOPAC) levels in rat brain at dose 5 umol/kg. Type of test: functional. Set-up: scale not given: the % may be the effect or the level left. An outline of the steps:
as §1

The target of test [18] is Dopamine receptor. As to the kind of experiment: Inhibitory activity against [3H]NPA binding (0.45) to dopamine receptors in striata of female wistar rats. Type of test: protein assay. An outline of the steps:
as §3

A word on the IC50: it is the midpoint of a concentration-inhibition curve.

For the compound `CCCN(CCC)C1CCc2c(ccc(O)c2O)C1` (single isomer, unassigned; (-)), the Control is reported as 114.2% with Rattus norvegicus [1]; less than 42.6% in the test on Rattus norvegicus [2]; less than 53.7% in the test with Rattus norvegicus [3]; less than 42.5% in the test on Rattus norvegicus [5]; less than 58% in the test on Rattus norvegicus [6]; 98.4% in the test on Rattus norvegicus [9]. In addition, the Stereotypy score in the test on Rattus norvegicus [4] and with Rattus norvegicus [7] was 4 each time. For the same compound, the IC50 at Dopamine receptor [8] was found to be 2.5 nM.
With `CCCN(CCC)C1CCc2c(ccc(O)c2O)C1` (single isomer, unassigned; (+)), the Control in the test with Rattus norvegicus [1] is listed as 109.4%; in the test with Rattus norvegicus [2], 86.5%; in the test on Rattus norvegicus [10], less than 41.2%; in the test on Rattus norvegicus [11] it was 115%; in the test on Rattus norvegicus [12], less than 48.6%; with Rattus norvegicus [6], 93.3%. Moreover, the Control with Rattus norvegicus [13] is recorded as less than 125.8%; with Rattus norvegicus [15] it was less than 60.1%; in the test on Rattus norvegicus [17], 68.9%. The Stereotypy score in the test with Rattus norvegicus [14] was found to be 3; with Rattus norvegicus [16], 3; with Rattus norvegicus [7], 0. On Dopamine receptor [8], this compound registered an IC50 of 400 nM.
In the case of `CCCN(CCC)C1CCc2c(ccc(O)c2O)C1` (racemic), the Control in the test with Rattus norvegicus [1] is 114.9%; in the test on Rattus norvegicus [2], 47.6%; with Rattus norvegicus [3], 61%; with Rattus norvegicus [5] it was 36.2%; with Rattus norvegicus [6], 58.5%; with Rattus norvegicus [9] it was 103%. For the same compound, the IC50 at Dopamine receptor [18] came to 4 nM.

Values taken from ChEMBL document CHEMBL1123002, “Resolution of 5,6-dihydroxy-2-(N,N-di-n-propylamino)tetralin in relation to the structural and stereochemical requirements for centrally acting dopamine agonists” (J Med Chem, 1985).
